Measurements reported in ChEMBL document CHEMBL1139179, “5-Alkynyl-2'-deoxyuridines: chromatography-free synthesis and cytotoxicity evaluation against human breast cancer cells” (Bioorg Med Chem, 2007).

Key:
MDA-MB-231 = assay: Cytotoxicity against human MDA-MB-231 cells after 72 hrs; assay type: functional, cell-based; settings: MDA-MB-231, 72 h
Method in brief: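 MDA-MB-231 cells (100 μL at 5000 cells/mL) grown 72 h at 37 °C, 5% CO2, then given graded concentrations (six replicates) for a further 72 h. Glutardialdehyde fixation, 0.02 M crystal violet staining, 70% ethanol elution, absorbance at 590 nm. A day-0 biomass plate was subtracted and the control taken as 100%. IC50 is 50% proliferation inhibition, mean of at least two independent runs.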

MCF7 [1] = assay: Cytotoxicity against human MCF7 cells after 96 hrs; settings: MCF7, 96 h
MCF7 [2] = assay: Cytotoxicity against human MCF7 cells after 72 hrs; assay type: functional, cell-based; settings: MCF7, 72 h

`C#Cc1cn([C@H]2C[C@H](O)[C@@H](CO)O2)c(=O)[nH]c1=O` showed an IC50 (MDA-MB-231) of 4.4 µM and an IC50 (MCF7 [1]) of 0.4 µM.
`C[Si](C)(C)C#Cc1cn([C@H]2C[C@H](O)[C@@H](CO)O2)c(=O)[nH]c1=O` was tested, and the IC50 (MDA-MB-231) was 4.2 µM and the IC50 (MCF7 [1]) was 1.6 µM.
`O=c1[nH]c(=O)n([C@H]2C[C@H](O)[C@@H](CO)O2)cc1C#CC1CC1` showed an IC50 (MDA-MB-231) of over 50 µM and an IC50 (MCF7 [1]) of over 50 µM.
`Cc1ccc(C#Cc2cn([C@H]3C[C@H](O)[C@@H](CO)O3)c(=O)[nH]c2=O)cc1` showed an IC50 (MCF7 [2]) of 0.9 µM and an IC50 (MDA-MB-231) of over 50 µM.
For `CCCCCc1ccc(C#Cc2cn([C@H]3C[C@H](O)[C@@H](CO)O3)c(=O)[nH]c2=O)cc1`, the IC50 (MDA-MB-231) was 29.2 µM and the IC50 (MCF7 [1]) was 37 µM.
In the case of `CCCC#Cc1cn([C@H]2C[C@H](O)[C@@H](CO)O2)c(=O)[nH]c1=O`, the IC50 (MDA-MB-231) is reported as over 50 µM and the IC50 (MCF7 [1]) is reported as over 50 µM.
Compound `O=c1[nH]c(=O)n([C@H]2C[C@H](O)[C@@H](CO)O2)cc1C#CC1(O)CCCCC1` has an IC50 (MDA-MB-231) of over 50 µM and an IC50 (MCF7 [1]) of over 50 µM.
Work on `CC(C)(C)c1ccc(C#Cc2cn([C@H]3C[C@H](O)[C@@H](CO)O3)c(=O)[nH]c2=O)cc1` yielded an IC50 (MDA-MB-231) of over 50 µM and an IC50 (MCF7 [1]) of 9.5 µM.
Work on `O=c1[nH]cc(F)c(=O)[nH]1` [FLUOROURACIL] yielded an IC50 (MCF7 [2]) of 4.8 µM and an IC50 (MDA-MB-231) of 9.6 µM.
